Test results taken from publication PMC12780242 (Scientific Reports, 2025).
Like-named read-outs stand apart in the source and are kept apart here.

Assays:
[1] = system: CDT1; experiment: CDT1 immunohistochemistry in endoscopic tumor biopsies; type: in vivo, human
Method in brief: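 Endoscopic tumor biopsies from gastric cancer patients, taken at screening and on day 2 after a single lead-in dose of pevonedistat given alone on day 1. Formalin-fixed paraffin-embedded sections stained by immunohistochemistry with a monoclonal anti-CDT1 antibody. Read-out is CDT1-positive cells.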

[2] = system: gastric cancer cells; details: preclinical studies; cited from earlier work
[3] = system: patients with unresectable advanced or recurrent gastric cancer (AGC); experiment: Dose-finding cohort; type: in vivo, human; details: in combination with CapeOX
Method in brief: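 Open-label multicenter phase I with standard 3 + 3 escalation. Pevonedistat dose levels were 20, 15 and 10 mg/m2. There was a single-agent lead-in dose on day 1, then a 7-day interval. Each 3-week cycle gave oxaliplatin 130 mg/m2 on day 1, oral capecitabine 1000 mg/m2/day twice daily about 12 h apart for 14 days, and pevonedistat on days 1, 3 and 5. The DLT window ran from the first lead-in dose to day 35 or the start of cycle 2, whichever came first. The RD also weighed adverse events in later cycles.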

[4] = Phase II trials for other cancers; cited from earlier work
[5] = system: AGC; details: cited from earlier work
[6] = third-line or later treatment of AGC
[7] = after failure of ≥ 2 chemotherapy regimens, pivotal Phase III trials

NS(=O)(=O)OC[C@@H]1C[C@@H](n2ccc3c(N[C@H]4CCc5ccccc54)ncnc32)C[C@@H]1O [Pevonedistat]
Cullin–RING ligase substrates NRF2 and CDT1 in post-treatment tumor biopsies ([1]; in vivo): increase
Pevonedistat-NEDD8 adduct in post-treatment tumor biopsies ([1]; in vivo): presence
Patients with increased CDT1 expression ([1]; post-treatment tumor biopsy): 75%
Growth of gastric cancer cells [2]: significantly suppresses the growth
Maximum tolerated dose of pevonedistat [3]: 15 mg/m^2
Recommended dose (RD) of pevonedistat ([3]; days 1, 3, 5 of a 3-week cycle): 15 mg/m^2
RD of pevonedistat combined with chemotherapy [4]: 20–25 mg/m^2

CCc1c2c(nc3ccc(OC(=O)N4CCC(N5CCCCC5)CC4)cc13)-c1cc3c(c(=O)n1C2)COC(=O)[C@]3(O)CC [irinotecan]
Patients experiencing disease progression as their best response [5, 6]: more than 50%
Response rates [5, 6]: around 10%

Nivolumab
Response rates [5, 7]: ≤ 10%
Patients experiencing disease progression as their best response [5, 6]: more than 50%
Response rates [5, 6]: around 10%

trifluridine/tipiracil
Response rates [5, 7]: ≤ 10%
Patients experiencing disease progression as their best response [5, 6]: more than 50%
Response rates [5, 6]: around 10%
